Test results from ChEMBL document CHEMBL1833940, “Discovery of 3-(2,6-dichloro-3,5-dimethoxy-phenyl)-1-{6-[4-(4-ethyl-piperazin-1-yl)-phenylamino]-pyrimidin-4-yl}-1-methyl-urea (NVP-BGJ398), a potent and selective inhibitor of the fibroblast growth factor receptor family of receptor tyrosine kinase” (J Med Chem, 2011).
Activity calls are given as the source filed them. The rule behind the calls is not given here.

Legend:
RT-112 = assay: Antitumor activity against human RT112 cells xenografted in nude Rowett rat assessed as tumour stasis at 5 mg/kg, po qd administered for 20 days; type: functional, organism-based; parameters: dose 5 mg/kg
How it was run: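 Female nude Rowett rats aged 6–9 weeks were given 1×10^6 RT112 cells subcutaneously in HBSS/50% Matrigel. Treatment began at about 100 mm3 mean tumor volume (n = 8): monophosphate salt in acetate buffer pH 4.6/PEG300 (1:1) by gavage, 5 mL/kg, at 5, 10, 15 mg/kg/qd free base for 20 days. Tumors were measured by caliper (L×W×H×π/6). Readouts were T/C and % regression from start volume.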

Tumour [1] = assay: Drug uptake in tumor of nude rowett rat bearing human RT112 cells at 4.25 mg/kg, po administered as a single dose after 16 hrs by LC-MS/MS analysis; type: ADME, organism-based, Neoplasm, RT-112; parameters: dose 4.25 mg/kg, route oral; details: in vivo
How it was run: (§1)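 Nude Rowett rats bearing subcutaneous RT112 tumors (n = 4) received a single gavage of monophosphate salt at 4.25 or 8.51 mg/kg free base in acetate buffer pH 4.6/PEG300. Tumors were collected at intervals after dosing, frozen and homogenized in an equal volume of ice-cold PBS. Compound levels were measured by LC-MS/MS (LOQ 3 ng/mL).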

[2] = Tmax in tumor of RT112/luc1 cells implanted athymic nude mouse at 5 mg/kg, iv by LC/MS/MS analysis; type: ADME, organism-based, Neoplasm; parameters: dose 5 mg/kg, route intravenous
How it was run: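 Female athymic nude mice carrying subcutaneous RT112/luc1 tumors (ca. 300–400 mm3). Dosing was 5 mg/kg iv by tail vein in NMP/PEG200 (1:9) or 20 mg/kg by oral gavage as a suspension in PEG300/D5W (2:1). Groups (n = 4) were sacrificed from 0.083 to 24 h. Plasma and tumor were measured by LC-MS/MS (LOQ 5 ng/mL, 10 ng/g). Noncompartmental analysis used the linear trapezoidal AUC; F was calculated from dose-normalized AUC.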

HT1197 = assay: Antiproliferative activity against human HT1197 cells after 72 hrs; type: functional, cell-based; details: HT1197, 72 h
How it was run: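 Bladder cancer lines from ATCC or DSMZ were seeded in 96-well plates (RT4, RT112 at 8500 cells/well; others at 5000 cells/well) in growth medium. Compound dilutions or DMSO were added 24 h later and incubated 72 h. Cells were fixed with glutaraldehyde, stained with 0.05% methylene blue and eluted with 3% HCl, then OD650 nm was read.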

[3] = Inhibition of LCK-B-mediated proliferation of mouse BAF3 cells transformed with Tel-kinase construct; type: cell-based
How it was run: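 Murine BaF3 cells made IL-3-independent by a Tel-kinase fusion were grown in RPMI-1640 with 10% FBS. Cells were seeded at 4250 per well with DMSO-diluted compound and incubated 48 h at 37 °C. Viability was read by Bright-Glo luminescence.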

[4] = Oral bioavailability in Wistar rat at 10 mg/kg; type: ADME, organism-based; details: in vivo
How it was run: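 Female Wistar rats received 5 mg/kg iv into the femoral vein in NMP/PEG200 (1:9), or the monophosphate salt orally at 10 mg/kg (free base) in acetate buffer pH 4.6/PEG300. Serial sublingual plasma samples were taken from 0.083 to 24 h.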

Rattus norvegicus = assay: Toxicity in nude Rowett rat xenografted with human RT112 cells assessed as weight loss at 15 mg/kg, po qd administered for 20 days; type: organism-based, RT-112; parameters: dose 15 mg/kg, route oral; details: in vivo, 480 h
How it was run: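 Female nude Rowett rats carried subcutaneous RT112 tumors (1 × 10^6 cells in Matrigel), starting at about 100 mm3. The monophosphate salt was gavaged daily for 20 days at 5, 10 or 15 mg/kg (free base) in acetate buffer pH 4.6/PEG300 (1:1), n = 8. Body weight and morbidity were monitored; ANOVA with Dunnett's test.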

Tumour [5] = assay: Drug uptake in tumour of nude Rowett rat bearing human RT112 cells at 8.51 mg/kg, po administered as a single dose after 7 hrs by LC-MS/MS analysis; type: ADME, organism-based, Neoplasm, RT-112; parameters: dose 8.51 mg/kg, route oral; details: in vivo; how it was run: as §1
[6] = Inhibition of recombinant S6K
How it was run: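 Purified recombinant kinases with peptide substrates and ATP at each kinase's Km. Read-out was microfluidic mobility shift.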

Cytochrome P450 1A2 = biological target: T1, Cytochrome P450 1A2 (Homo sapiens, UniProt P05177); assay: Inhibition of CYP1A2 using CEC as substrate; type: ADME
T1 sequence (P05177 whole entry): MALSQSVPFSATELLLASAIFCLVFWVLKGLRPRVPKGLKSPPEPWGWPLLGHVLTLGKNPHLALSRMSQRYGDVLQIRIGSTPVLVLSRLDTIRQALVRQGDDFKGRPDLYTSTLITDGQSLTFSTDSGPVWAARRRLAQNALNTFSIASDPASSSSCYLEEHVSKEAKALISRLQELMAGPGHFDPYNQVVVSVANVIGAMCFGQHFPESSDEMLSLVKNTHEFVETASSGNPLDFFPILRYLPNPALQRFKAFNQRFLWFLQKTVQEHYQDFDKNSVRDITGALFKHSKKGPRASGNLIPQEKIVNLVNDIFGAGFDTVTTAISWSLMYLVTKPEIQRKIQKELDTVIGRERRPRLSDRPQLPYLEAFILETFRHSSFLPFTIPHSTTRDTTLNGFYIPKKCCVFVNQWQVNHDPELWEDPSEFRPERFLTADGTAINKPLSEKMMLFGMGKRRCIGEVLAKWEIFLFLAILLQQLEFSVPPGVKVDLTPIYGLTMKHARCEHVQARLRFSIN
How it was run: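 Human CYP450 inhibition was measured with isoform-specific fluorogenic probe substrates: CEC for 1A2 and 2C19, MFC for 2C9, AMMC for 2D6. Incubation was at 37 °C with an NADPH-regenerating system in 384-well format. Metabolite was quantified by fluorescence, and IC50 was obtained by curve fitting.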

[7] = biological target: Insulin-like growth factor 1 receptor (Homo sapiens, UniProt P08069); assay: Inhibition of recombinant IGF1R
How it was run: (§2)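 Purified recombinant kinases under optimized conditions with peptide substrates. ATP was set at each kinase's Km. Phosphorylation was read by microfluidic mobility-shift separation of substrate and product; IC50 determined.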

[8] = biological target: Protein kinase C alpha type (Homo sapiens, UniProt P17252); assay: Inhibition of recombinant PKCalpha; how it was run: as §2
Tumour [9] = assay: Drug uptake in tumour of nude Rowett rat bearing human RT112 cells at 8.51 mg/kg, po administered as a single dose after 24 hrs by LC-MS/MS analysis; type: ADME, organism-based, Neoplasm, RT-112; parameters: dose 8.51 mg/kg, route oral; details: in vivo; how it was run: as §1
[10] = Cmax in plasma of RT112/luc1 cells implanted athymic nude mouse at 5 mg/kg, iv by LC/MS/MS analysis; type: ADME, organism-based; parameters: dose 5 mg/kg, route intravenous
How it was run: (§3)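 Female athymic nude mice carried subcutaneous RT112/luc1 tumors (5×10^6 cells, 50% Matrigel; about 300–400 mm3). Dosing was either 5 mg/kg iv by tail vein in NMP/PEG200 (1:9) or 20 mg/kg oral suspension in PEG300/D5W (2:1). Groups of mice (n = 4) were sacrificed at 0.083–24 h. Plasma and tumor levels were measured by LC-MS/MS (LOQ 5 ng/mL, 10 ng/g).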

[11] = biological target: Tyrosine-protein kinase Mer (Homo sapiens, UniProt Q12866); assay: Inhibition of recombinant MER
How it was run: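 Purified recombinant kinases under optimized conditions, with peptide substrates and ATP at each kinase's Km. Phosphorylation was read out by microfluidic mobility shift, and IC50 values were obtained.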

[12] = Half life in tumor of RT112/luc1 cells implanted athymic nude mouse at 20 mg/kg, po by LC/MS/MS analysis; type: ADME, organism-based, Neoplasm; parameters: dose 20 mg/kg, route oral; how it was run: as §3

Tyrosine-protein kinase Mer, sequence (Q12866 whole entry): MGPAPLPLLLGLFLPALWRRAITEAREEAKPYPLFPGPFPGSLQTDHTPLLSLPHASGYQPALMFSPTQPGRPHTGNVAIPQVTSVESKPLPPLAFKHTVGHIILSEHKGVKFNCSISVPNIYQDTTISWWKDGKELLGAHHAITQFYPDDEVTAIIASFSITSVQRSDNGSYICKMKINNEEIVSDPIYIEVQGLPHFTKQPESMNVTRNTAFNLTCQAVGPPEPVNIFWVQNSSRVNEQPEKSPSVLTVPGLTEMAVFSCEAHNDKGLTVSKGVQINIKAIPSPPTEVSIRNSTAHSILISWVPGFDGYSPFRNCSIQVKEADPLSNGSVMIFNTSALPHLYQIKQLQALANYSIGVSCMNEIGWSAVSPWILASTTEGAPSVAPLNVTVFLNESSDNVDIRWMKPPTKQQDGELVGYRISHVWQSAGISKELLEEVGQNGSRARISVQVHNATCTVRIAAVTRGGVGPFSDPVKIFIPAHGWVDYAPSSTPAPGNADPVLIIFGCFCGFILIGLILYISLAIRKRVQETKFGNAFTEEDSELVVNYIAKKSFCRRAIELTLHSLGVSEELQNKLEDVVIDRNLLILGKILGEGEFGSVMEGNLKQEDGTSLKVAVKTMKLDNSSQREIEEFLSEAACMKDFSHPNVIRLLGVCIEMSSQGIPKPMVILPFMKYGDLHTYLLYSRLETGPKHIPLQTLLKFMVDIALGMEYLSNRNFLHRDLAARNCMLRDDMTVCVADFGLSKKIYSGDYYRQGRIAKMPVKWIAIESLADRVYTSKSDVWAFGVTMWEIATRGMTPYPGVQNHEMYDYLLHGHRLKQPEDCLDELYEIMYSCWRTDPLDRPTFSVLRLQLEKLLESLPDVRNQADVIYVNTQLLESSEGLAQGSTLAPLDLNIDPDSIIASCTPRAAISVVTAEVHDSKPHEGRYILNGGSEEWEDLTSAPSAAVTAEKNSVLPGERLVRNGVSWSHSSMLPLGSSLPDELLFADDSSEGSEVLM
Insulin-like growth factor 1 receptor, sequence (P08069 31-736 limits assumed): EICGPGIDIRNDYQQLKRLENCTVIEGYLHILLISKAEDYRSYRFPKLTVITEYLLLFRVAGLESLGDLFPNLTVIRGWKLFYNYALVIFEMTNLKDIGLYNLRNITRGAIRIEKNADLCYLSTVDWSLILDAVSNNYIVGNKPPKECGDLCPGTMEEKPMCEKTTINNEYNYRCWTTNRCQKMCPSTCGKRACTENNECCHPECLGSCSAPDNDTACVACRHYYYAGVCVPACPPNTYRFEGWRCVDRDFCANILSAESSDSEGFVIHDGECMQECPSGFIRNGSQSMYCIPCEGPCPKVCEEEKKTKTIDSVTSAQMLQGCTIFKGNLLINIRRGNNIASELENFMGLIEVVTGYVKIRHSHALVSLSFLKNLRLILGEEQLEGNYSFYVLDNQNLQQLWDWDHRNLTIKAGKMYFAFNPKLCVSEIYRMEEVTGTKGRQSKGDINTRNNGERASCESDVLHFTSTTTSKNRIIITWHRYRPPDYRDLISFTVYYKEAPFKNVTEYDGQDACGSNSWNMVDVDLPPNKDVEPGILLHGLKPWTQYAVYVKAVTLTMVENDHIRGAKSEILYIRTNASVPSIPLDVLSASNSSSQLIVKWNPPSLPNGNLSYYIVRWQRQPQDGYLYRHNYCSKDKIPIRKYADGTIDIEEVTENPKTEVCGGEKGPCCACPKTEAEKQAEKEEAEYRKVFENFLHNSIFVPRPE
Insulin-like growth factor 1 receptor, sequence (P08069 741-1367 limits assumed): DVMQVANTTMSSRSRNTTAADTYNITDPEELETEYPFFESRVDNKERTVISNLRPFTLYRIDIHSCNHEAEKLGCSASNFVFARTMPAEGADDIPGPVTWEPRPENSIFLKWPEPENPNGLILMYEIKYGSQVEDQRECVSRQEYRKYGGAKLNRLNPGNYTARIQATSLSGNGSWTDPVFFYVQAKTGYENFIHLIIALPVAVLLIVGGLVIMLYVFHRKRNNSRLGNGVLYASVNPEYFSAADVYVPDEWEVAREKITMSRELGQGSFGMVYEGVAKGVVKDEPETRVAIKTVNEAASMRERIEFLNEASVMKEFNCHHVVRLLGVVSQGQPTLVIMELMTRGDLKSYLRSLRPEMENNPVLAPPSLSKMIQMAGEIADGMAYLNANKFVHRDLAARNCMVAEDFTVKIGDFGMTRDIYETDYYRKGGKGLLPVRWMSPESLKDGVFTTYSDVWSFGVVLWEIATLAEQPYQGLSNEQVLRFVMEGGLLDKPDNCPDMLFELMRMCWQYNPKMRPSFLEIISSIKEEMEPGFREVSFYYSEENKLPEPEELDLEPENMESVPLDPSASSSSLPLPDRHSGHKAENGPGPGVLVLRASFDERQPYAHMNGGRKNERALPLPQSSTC

In the case of `CCN1CCN(c2ccc(Nc3cc(N(C)C(=O)Nc4c(Cl)c(OC)cc(OC)c4Cl)ncn3)cc2)CC1.O=P(O)(O)O` [INFIGRATINIB PHOSPHATE], the Activity (RT-112) is reported as “Active”, the Drug uptake (Tumour [1]) is reported as 0.3 nmol/g and the Tmax [2] is reported as 2 h. It also gave an IC50 (HT1197) of 1.16 µM, an IC50 [3] of 2.48 µM and a bioavailability [4] of 51%. The Activity (Rattus norvegicus) was 9%, the Drug uptake (Tumour [5]) was 1.52 nmol/g and the IC50 [6] was > 10 µM. For the same compound, the IC50 (Cytochrome P450 1A2) was > 10 µM, the IC50 [7] was > 10 µM and the IC50 [8] was > 10 µM. The Drug uptake (Tumour [9]) was 0.32 nmol/g, the Cmax [10] was 860 nM and the IC50 [11] was > 10 µM. It also gave a half-life [12] of 13 h.
